Experimental data from ChEMBL document CHEMBL5107950, “Structure-based design of haloperidol analogues as inhibitors of acetyltransferase Eis from Mycobacterium tuberculosis to overcome kanamycin resistance” (RSC Med Chem, 2021).
Converted amounts (≈) assume the structure as drawn. The source made the active and inactive calls. The rule behind the calls is not given here.

How the values were obtained:
[1] = tested on: Mycobacterium tuberculosis; assay: Antibacterial activity against Mycobacterium tuberculosis mc2 6230 with Eis C-14T mutation assessed as inhibition of bacterial growth incubated upto 3 weeks hrs by resazurin dye based double-dilution method; format: functional
How it was run: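 Double-dilution broth MIC. Media: M. smegmatis, Mueller-Hinton; M. abscessus, 7H9 + 0.05% Tween80 + 0.4% glycerol; mc²6230, 7H9 + 0.05% tyloxapol, 0.5% glycerol, 10% OADC, 0.2% casamino acids, 24 µg/mL pantothenate; other mycobacteria, 7H9 + 0.05% Tween80, 0.4% glycerol, 10% ADC. Inoculum from agar set to 0.5 McFarland, then diluted 1:100.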

[2] = tested on: Mycobacterium tuberculosis; assay: Potentiation of kanamycin-induced antibacterial activity against Mycobacterium tuberculosis mc2 6230-K204 with Eis C-14T mutation assessed as kanamycin MIC incubated for 1 week by resazurin staining based microdilution method; format: functional; conditions: time 1 weeks
How it was run: (§1)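 Microdilution in 7H9 + 10% OADC, 0.5% glycerol, 0.05% tyloxapol, 0.2% casamino acids, 24 µg/mL pantothenate. […] Culture at 0.5 McFarland diluted 1:100 and added. Incubated one week at 37 °C, then 5 µL of 2.5 mg/mL resazurin added, read after two days. Duplicate.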

[3] = tested on: Mycobacterium tuberculosis; assay: Potentiation of kanamycin-induced antibacterial activity against Mycobacterium tuberculosis H37Rv mc2 6230 with Eis C-14T mutation assessed as kanamycin MIC incubated for 1 week by resazurin staining based microdilution method; format: functional; conditions: time 1 weeks; how it was run: as §1
[4] = tested on: Mycobacterium tuberculosis; assay: Antibacterial activity against Mycobacterium tuberculosis mc2 6230-K204 with Eis C-14T mutation inhibition of bacterial growth at 100 uM incubated for 1 week by resazurin staining based microdilution method; format: functional, organism-based; conditions: time 1.0 weeks
[5] = tested on: Mycobacterium tuberculosis; assay: Antibacterial activity against Mycobacterium tuberculosis H37Rv mc2 6230 with Eis C-14T mutation assessed as inhibition of bacterial growth at 100 uM incubated for 1 week by resazurin staining based microdilution method; format: functional, organism-based; conditions: time 1.0 weeks

| Structure (SMILES) | MIC [1] [µM] | MIC [2] [µg/mL] | MIC [3] | inhibition [4] | inhibition [5] |
| --- | --- | --- | --- | --- | --- |
| O=C(CCCN1CCC(O)(c2ccccc2)CC1)c1ccc(F)cc1 | >64 | >10 | <=1.25 ug ml-1 |  |  |
| O=C(CCCN1CCC(c2ccc(Cl)cc2)CC1)c1ccc(F)cc1 | 64 (≈ 23 µg/mL) |  |  | Active | Active |
| N=C(N)NCCCC(=O)c1ccc(F)cc1 | >64 | >10 | <=1.25 ug ml-1 |  |  |
| Cc1ccc(C(=O)CCCN2CCC(O)(c3ccc(Cl)cc3)CC2)cc1 | 31.3 (≈ 11.6 µg/mL) |  |  |  |  |
| O=C(CCCN1CCCCC1)c1ccc(F)cc1 [PRIMAPERONE] |  | >10 | <=1.25 ug ml-1 |  |  |
| O=C(CCCN1CCC(O)CC1)c1ccc(F)cc1 |  | >10 | <=1.25 ug ml-1 |  |  |
| O=C(CCCN1CC=C(c2ccc(Cl)cc2)CC1)c1ccc(F)cc1 | 32 (≈ 11.5 µg/mL) |  |  | Active | Active |
| CC(C)(C)c1ccc(C(=O)CCCN2CCC(O)(c3ccc(Cl)cc3)CC2)cc1 | 2 (≈ 0.828 µg/mL) |  |  |  |  |
| CC(C)c1ccc(C(=O)CCCN2CCC(O)(c3ccc(Cl)cc3)CC2)cc1 | 7.8 (≈ 3.12 µg/mL) |  |  |  |  |
| CC(C)(C)c1ccc(C(=O)CCCN2CCC(O)(c3ccc(Br)cc3)CC2)cc1 | 4 (≈ 1.83 µg/mL) |  |  |  |  |
| CCc1ccc(C(=O)CCCN2CCC(O)(c3ccc(Cl)cc3)CC2)cc1 | 15.6 (≈ 6.02 µg/mL) |  |  |  |  |
